Source: PMC6710528 (British Journal of Clinical Pharmacology, 2019)
Entries after “also recorded” stand apart in the source; their conditions may differ. Read-outs that look alike come from different tables or passages of the source.

Legend:
[1] = Plasma concentrations of ketoconazole and fluconazole to confirm steady state; assay type: in vivo, human (healthy subjects); conditions: 200 mg twice daily
In short: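 Inhibitors were given orally for 8 days (moderate inhibitor: 200 mg twice daily) before the test compound. Blood was drawn before the morning dose on Days 6–8. On Day 8 it was also drawn at 2 and 12 h post-dose for the strong inhibitor, and at 3 and 12 h for the moderate inhibitor. Plasma levels were measured by validated LC–MS/MS and reported as mean ± standard deviation.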

[2] = C-QTc model, phase 2 data; ref data on file, Daiichi Sankyo, Inc; cited from earlier work
[3] = assay type: in vivo, human (healthy subjects); conditions: for Increase in T1/2: quizartinib coadministered with ketoconazole; for Tmax / AUC(0-inf) / AUC(0-t) / half-life / Cmax: human, plasma, oral; for AUC(0-inf): AUCinf; for AUC(0-inf) / AUC(0-t) / Cmax: geometric LS mean (SE); for AUC(0-t): AUClast; for half-life: Mean T1/2 (CV%); for Geometric mean CL/F (%CV): quizartinib
[4] = Safety: adverse event evaluation; assay type: in vivo, human (healthy subjects)
In short: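 Healthy males and females aged 18–55 years were randomised 1:1:1 to strong inhibitor + test compound, moderate inhibitor + test compound, or test compound alone. A single oral 30 mg dose was given on Day 8. The safety population was everyone who received the test compound or ≥1 inhibitor dose. Assessments included physical exams, vital signs, 12‑lead ECG, haematology, chemistry and urinalysis. AEs were graded for severity, relation to study drugs and clinical significance through Day 29.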

[5] = ref data on file, Daiichi Sankyo, Inc; cited from earlier work
[6] = 12-lead electrocardiograms: QTcF interval by ICH E14 category; assay type: in vivo, human (healthy subjects); conditions: single 30-mg dose alone or with ketoconazole or fluconazole
[7] = AC886 in plasma, (Ketoconazole + Quizartinib)/(Quizartinib)
[8] = 30 mg, quizartinib in plasma, single 30-mg dose of quizartinib alone
[9] = 200 mg, quizartinib in plasma, single 30-mg dose with fluconazole 200 mg twice daily
[10] = 200 mg, quizartinib in plasma, single 30-mg dose with ketoconazole 200 mg twice daily
[11] = with fluconazole coadministration
[12] = with ketoconazole coadministration vs quizartinib alone

**Q.** With `CC(=O)N1CCN(c2ccc(OCC3COC(Cn4ccnc4)(c4ccc(Cl)cc4Cl)O3)cc2)CC1` (stereo not drawn) [ketoconazole] as the compound, how does the “Mean (± standard deviation) plasma concentration” value ([1]; predose on Day 6) read?
**A.** 1.5 ± 0.8 µg/mL

**Q.** And the “Mean (± standard deviation) plasma concentration” value ([1]; predose on Day 7)?
**A.** 1.4 ± 0.7 µg/mL

**Q.** And the “Mean (± standard deviation) plasma concentration” value ([1]; predose on Day 8)?
**A.** 1.4 ± 0.8 µg/mL

**Q.** What does the source list for `CC(C)(CO)c1cc(NC(=O)Nc2ccc(-c3cn4c(n3)sc3cc(OCCN5CCOCC5)ccc34)cc2)no1` [AC886]?
**A.** Effect on QTcF, fold lower than quizartinib [2]: 10 fold; AUCinf, ratio of geometric LS mean (90% CI) [3, 7]: 85%; AUClast, ratio of geometric LS mean (90% CI) [3, 7]: 67%; Cmax, ratio of geometric LS mean (90% CI) [3, 7]: 40%; Median Tmax (min, max) ([3]; AC886 in plasma, single 30-mg dose of quizartinib alone): 5.1 h; Median Tmax (min, max) ([3]; AC886 in plasma, single 30-mg quizartinib dose with fluconazole): 5.0 h; Median Tmax (min, max) ([3]; AC886 in plasma, single 30-mg quizartinib dose with ketoconazole): 48.0 h; Ratio of geometric LS means of Cmax of AC886 to Cmax of quizartinib ([3]; fluconazole + quizartinib arm): 0.12; Ratio of geometric LS means of Cmax of AC886 to Cmax of quizartinib ([3]; ketoconazole + quizartinib arm): 0.04; Ratio of geometric LS means of Cmax of AC886 to Cmax of quizartinib ([3]; quizartinib arm): 0.13; Increase in T1/2 [3]: 96%

**Q.** With `CC(C)(C)c1cc(NC(=O)Nc2ccc(-c3cn4c(n3)sc3cc(OCCN5CCOCC5)ccc34)cc2)no1` [quizartinib] as the compound, how does the “Increase in quizartinib exposure” value ([3]; coadministration with moderate CYP3A inhibitor fluconazole) read?
**A.** ≤ 20%

**Q.** What about the Tmax ([3]; 30 mg) of the same compound?
**A.** 4 h

**Q.** What about the AUC(0-inf) [3, 8] of the same compound?
**A.** 9630 ng·h/mL

**Q.** And the AUC(0-t) [3, 8]?
**A.** 9100 ng·h/mL

**Q.** What about the half-life [3, 8] of the same compound?
**A.** 98 h

**Q.** And the Tmax ([3]; 200 mg)?
**A.** 4 h

**Q.** And the AUC(0-inf) [3, 9]?
**A.** 11500 ng·h/mL

**Q.** And the AUC(0-inf) [3, 10]?
**A.** 18700 ng·h/mL

**Q.** What about the AUC(0-t) [3, 9] of the same compound?
**A.** 10900 ng·h/mL

**Q.** And the AUC(0-t) [3, 10]?
**A.** 17000 ng·h/mL

**Q.** What about the Cmax [3, 9] of the same compound?
**A.** 116 ng/mL

**Q.** And the Cmax [3, 10]?
**A.** 121 ng/mL

**Q.** And the half-life [3, 9]?
**A.** 112 h

**Q.** What about the half-life [3, 10] of the same compound?
**A.** 145 h

**Q.** What about the “Decrease in CL/F” value ([3]; ketoconazole coadministered with quizartinib) of the same compound?
**A.** 50%

**Q.** And the “Increase in T1/2” value [3]?
**A.** 46%

**Q.** What about the “Median Tmax (min, max)” value ([3]; quizartinib in plasma, single 30-mg dose with fluconazole 200 mg twice daily) of the same compound?
**A.** 4.0 (2.0, 5.0) [n = 28] h

**Q.** And the “Mean T1/2 (CV%)” value ([3]; quizartinib in plasma, single 30-mg dose with ketoconazole 200 mg twice daily)?
**A.** 149 (23.0) [n = 28] h

**Q.** And the “Geometric mean CL/F (%CV)” value ([3]; single 30-mg dose of quizartinib alone)?
**A.** 2.75 (35.9) [n = 29] L/h

**Q.** What about the “Geometric mean CL/F (%CV)” value ([3]; single 30-mg dose with fluconazole 200 mg twice daily) of the same compound?
**A.** 2.29 (34.3) [n = 28] L/h

**Q.** What about the “Geometric mean CL/F (%CV)” value ([3]; single 30-mg dose with ketoconazole 200 mg twice daily) of the same compound?
**A.** 1.42 (26.1) [n = 28] L/h

**Q.** What about the “Change in CL/F” value [3, 11] of the same compound?
**A.** ~17%

**Q.** And the “Change in mean T1/2” value [3, 11]?
**A.** ~ 10%

**Q.** And the “Increase in geometric LS mean AUCinf” value [3, 11]?
**A.** 20%

**Q.** And the “Increase in geometric LS mean AUClast” value [3, 11]?
**A.** 20%

**Q.** And the “Increase in geometric LS mean Cmax” value [3, 11]?
**A.** 11%

**Q.** And the “Increase in geometric LS mean AUCinf” value [3, 12]?
**A.** 94%

**Q.** And the “Increase in geometric LS mean AUClast” value [3, 12]?
**A.** 86%

**Q.** And the “Increase in geometric LS mean Cmax” value [3, 12]?
**A.** 17%

**Q.** What about the Serious adverse events ([4]; all treatment arms) of the same compound?
**A.** no serious adverse events or deaths occurred; also recorded: no serious AEs observed

**Q.** And the “Subjects who experienced at least 1 AE” value ([4]; fluconazole + quizartinib arm)?
**A.** 14 (45.2%) subjects (%)

**Q.** What about the “Subjects with AEs considered possibly related to quizartinib” value (“Subjects … to quizartinib” for short) ([4]; fluconazole + quizartinib arm) of the same compound?
**A.** 1 subjects

**Q.** What about the “Subjects … to quizartinib” value ([4]; ketoconazole + quizartinib arm) of the same compound?
**A.** 1 subjects

**Q.** And the “Subjects who experienced quizartinib-related adverse events” value ([4]; overall)?
**A.** 5.4%

**Q.** What about the “Subjects … to quizartinib” value ([4]; overall (n = 93)) of the same compound?
**A.** 5 (5.4%) subjects (%)

**Q.** And the “Subjects who experienced at least 1 AE” value ([4]; quizartinib + ketoconazole arm)?
**A.** 9 (29.0%) subjects (%)

**Q.** What about the “Subjects who experienced at least 1 AE” value ([4]; quizartinib arm) of the same compound?
**A.** 13 (41.9%) subjects (%)

**Q.** What about the “Subjects … to quizartinib” value ([4]; quizartinib arm) of the same compound?
**A.** 3 subjects

**Q.** And the Median effective half-life [5]?
**A.** 73 h

**Q.** And the “Vital signs and changes to QTcF, haematology or clinical chemistry” value [6]?
**A.** No significant abnormalities in vital signs or changes to QTcF

**Q.** For `OC(Cn1cncn1)(Cn1cncn1)c1ccc(F)cc1F` [fluconazole], which “Mean (± standard deviation) plasma concentration” value ([1]; predose on Day 6) is on record?
**A.** 13.2 ± 4.1 µg/mL

**Q.** What about the “Mean (± standard deviation) plasma concentration” value ([1]; predose on Day 7) of the same compound?
**A.** 13.8 ± 3.8 µg/mL

**Q.** And the “Mean (± standard deviation) plasma concentration” value ([1]; predose on Day 8)?
**A.** 14.5 ± 3.7 µg/mL
